Reference: ChEMBL document CHEMBL2413052, “Synthesis and initial in vitro biological evaluation of two new zinc-chelating compounds: comparison with TPEN and PAC-1” (Bioorg Med Chem, 2013)
Activity calls are given as the source filed them. The rule behind the calls is not given here.

Columns and labels:
PC-12 [1] = assay: Induction of apoptosis in rat PC12 cells assessed as procaspase-3 activation at 0.5 uM after 24 hrs by fluorometric assay; format: functional
Method in brief: (§1)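 Rat PC12 cells were seeded in 96-well plates at 28 × 10^4 for 24 h, then treated for 4 h, with DMSO-treated cells as control. Cells were lysed in modified RIPA buffer (50 mM Tris-HCl pH 7.4, 1% Igepal, 0.25% deoxycholate, 150 mM NaCl, 1 mM EGTA) containing 20 µM (DEVD)2-Rhodamine 110. Lysate was incubated 24 h at 37 °C and read at ex 485/em 535 nm as RFU/million cells.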

PC-12 [2] = assay: Induction of apoptosis in rat PC12 cells assessed as procaspase-3 activation at 1 uM after 24 hrs by fluorometric assay; format: functional; method in brief: as §1
[3] = Metal chelating activity of the compound assessed as zinc affinity by UV spectroscopy; format: functional
Method in brief: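 Compound diluted from a 10 mM DMSO stock to 50 µM final in 50 mM Hepes, 100 mM NaNO3, pH 7.4. ZnSO4 added at 0–1 equiv and equilibrated 60 min. Absorbance spectra recorded from 260 to 500 nm; change followed at 360 and 400 nm.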

PC-12 [4] = assay: Induction of apoptosis in rat PC12 cells assessed as procaspase-3 activation at 100 uM after 24 hrs by fluorometric assay; format: functional, cell-based
Method in brief: (§2)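 PC12 cells in 96-well plates were treated 4 h. Lysed in modified RIPA buffer (50 mM Tris-HCl pH 7.4, 1% Igepal, 0.25% deoxycholate, 150 mM NaCl, 1 mM EGTA) containing 20 µM (DEVD)2-rhodamine 110. Lysate incubated 24 h at 37 °C, fluorescence read at ex 485/em 535 nm. Wells with 1 µM Ac-DEVD-cmk served as negative control. DMSO control; staurosporine 0.5 and 1 µM as positive controls. Mean of 5 experiments ± S.D.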

PC-12 [5] = assay: Induction of apoptosis in rat PC12 cells at 100 uM after 24 hrs by trypan blue exclusion assay in presence of DHR; format: functional, cell-based
Method in brief: (§3)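 PC12 cells exposed 24 h to chelator (25, 100 or 200 µM), alone or together with ZnSO4, caspase-3 inhibitor, or DHR as ROS scavenger. Each additive was also tested alone. Stained with trypan blue. Dead cells expressed as % of total cells. Mean of 4 experiments ± S.D. One-way ANOVA with Holm-Sidak, compared against DMSO.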

PC-12 [6] = assay: Induction of apoptosis in rat PC12 cells after 24 hrs by trypan blue exclusion assay; format: functional, cell-based; conditions: for EC50: PC-12, 24 h
Method in brief: (§4)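 PC12 cells (rat pheochromocytoma) grown in DMEM with 5% horse serum, 10% FBS, penicillin/streptomycin and sodium pyruvate at 37 °C, 5% CO2. Treated 24 h at 10, 25, 50, 75, 100 and 200 µM in DMSO (0.1% final). Trypan blue in 0.9% NaCl added 1:4 for 30 min at 37 °C. Blue cells counted as dead, as % of total cells. Mean of 4 experiments ± S.D.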

PC-12 [7] = assay: Induction of apoptosis in rat PC12 cells assessed as ROS induction at 100 uM measured after 1 to 4 hrs by DHR oxidation-based fluorometric assay; format: functional, cell-based
Method in brief: (§5)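 PC12 cells in 96-well plates were loaded with DHR (0.1 µM) for 30 min at 37 °C, washed, then treated 1 h or 4 h. Medium was replaced with PBS and fluorescence read for 30 min (ex 485/em 535 nm). The slope gave ROS production, relative to the untreated-control slope at 4 h. Untreated and DMSO controls. Mean of 3 experiments ± S.D.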

PC-12 [8] = assay: Induction of apoptosis in rat PC12 cells assessed as ROS induction by DHE oxidation-based fluorometric assay; format: functional, cell-based
PC-12 [9] = assay: Induction of apoptosis in rat PC12 cells at 100 uM after 24 hrs by trypan blue exclusion assay in presence of ZnSO4; format: functional, cell-based; method in brief: as §3
PC-12 [10] = assay: Induction of apoptosis in rat PC12 cells at 100 uM after 24 hrs by trypan blue exclusion assay in presence of caspase-3 inhibitor C3-I; format: functional, cell-based; method in brief: as §3
[11] = Lipophilicity, log P of the compound; format: physicochemical; conditions: octanol/water
[12] = Distribution co-efficient, log D of the compound at pH 7.4; format: physicochemical; conditions: buffer
PC-12 [13] = assay: Induction of apoptosis in rat PC12 cells assessed as ROS induction at 200 uM measured after 1 to 4 hrs by DHR oxidation-based fluorometric assay; format: functional, cell-based; method in brief: as §5
PC-12 [14] = assay: Induction of apoptosis in rat PC12 cells assessed as procaspase-3 activation at 200 uM after 24 hrs by fluorometric assay; format: functional, cell-based; method in brief: as §2
PC-12 [15] = assay: Induction of apoptosis in rat PC12 cells at 200 uM after 24 hrs by trypan blue exclusion assay in presence of DHR; format: functional, cell-based; method in brief: as §3
PC-12 [16] = assay: Induction of apoptosis in rat PC12 cells at 200 uM after 24 hrs by trypan blue exclusion assay in presence of ZnSO4; format: functional, cell-based; method in brief: as §3
PC-12 [17] = assay: Induction of apoptosis in rat PC12 cells at 200 uM after 24 hrs by trypan blue exclusion assay; format: functional, cell-based; method in brief: as §4
PC-12 [18] = assay: Induction of apoptosis in rat PC12 cells at 200 uM after 24 hrs by trypan blue exclusion assay in presence of caspase-3 inhibitor C3-I; format: functional, cell-based; method in brief: as §3
PC-12 [19] = assay: Induction of apoptosis in rat PC12 cells assessed as procaspase-3 activation at 25 uM after 24 hrs by fluorometric assay; format: functional, cell-based; conditions: in the assay text read “after 4 hrs” for “after 24 hrs”; method in brief: as §2
PC-12 [20] = assay: Induction of apoptosis in rat PC12 cells at 25 uM after 24 hrs by trypan blue exclusion assay in presence of caspase-3 inhibitor C3-I; format: functional, cell-based; method in brief: as §3
PC-12 [21] = assay: Induction of apoptosis in rat PC12 cells at 25 uM after 24 hrs by trypan blue exclusion assay in presence of ZnSO4; format: functional, cell-based; method in brief: as §3
PC-12 [22] = assay: Induction of apoptosis in rat PC12 cells assessed as ROS induction at 25 uM measured after 1 to 4 hrs by DHR oxidation-based fluorometric assay; format: functional, cell-based; method in brief: as §5

Row | SMILES | logD [12] | Kd [3] [pM] | Activity (PC-12 [6]) | EC50 (PC-12 [6]) [µM] | Activity (PC-12 [8]) | Activity (PC-12 [13]) | Activity (PC-12 [14]) | Activity (PC-12 [15]) | Activity (PC-12 [16]) | EC50 (PC-12 [17]) | Activity (PC-12 [18]) | also measured
1 | CN[C@@H]1C[C@H]2O[C@@](C)([C@@H]1OC)n1c3ccccc3c3c4c(c5c6ccccc6n2c5c31)C(=O)NC4 [STAUROSPORINE] | – | – | – | – | – | – | – | – | – | – | – | RFU (PC-12 [1]): 6000; RFU (PC-12 [2]): 30000
2 | C=CCc1cccc(/C=N/NC(=O)CN2CCN(Cc3ccccc3)CC2)c1O [PAC-1] | – | 42000 | Dose-dependent effect | 122 | inactive | – | – | – | – | – | – | Activity (PC-12 [4]): Active; Activity (PC-12 [5]): inactive; Activity (PC-12 [7]): Active; Activity (PC-12 [9]): inactive; Activity (PC-12 [10]): inactive; logP [11]: 3.43
3 | c1ccc(CN(CCN(Cc2ccccn2)Cc2ccccn2)Cc2ccccn2)nc1 | – | 0.00026 | Dose-dependent effect | 38 | inactive | – | – | – | – | – | – | Activity (PC-12 [19]): Active; Activity (PC-12 [20]): inactive; Activity (PC-12 [21]): inactive; Activity (PC-12 [22]): Active

Further lines, with some results ahead:

Row | logD [12] | SMILES | Kd [3] [pM] | Activity (PC-12 [6]) | EC50 (PC-12 [6]) [µM] | Activity (PC-12 [8]) | Activity (PC-12 [13]) | Activity (PC-12 [14]) | Activity (PC-12 [15]) | Activity (PC-12 [16]) | EC50 (PC-12 [17]) | Activity (PC-12 [18]) | also measured
4 | 1.4 | O=C(CN1CCN(Cc2ccccc2)CC1)NNC(=O)CN(Cc1ccccn1)Cc1ccccn1 | 1000 | Dose-dependent effect | – | inactive | inactive | Active | inactive | Active | ND(Insoluble) | inactive | –
5 | 1.27 | Cc1ncc(CO)c(/C=N/NC(=O)CN2CCN(Cc3ccccc3)CC2)c1O | 0.2 | Dose-dependent effect | – | inactive | Active | Active | inactive | inactive | ND(Insoluble) | inactive | –
